Reference: PubChem BioAssay AID686919 (Broad Institute, 2013)
Calls of active or inactive are those of the source.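 Rule for the calls: active = remaining cruzain activity at or below half of the DMSO control at 10 µM, implied only; inactive = remaining activity above half of control.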

Test system: cruzain (cruzipain) [Trypanosoma cruzi]
Assay: T. cruzi cruzain enzyme activity inhibition – biochemical, dry powder, percent inhibition, mechanism study for T. cruzi phenotypic hit project, dose response (AID 686919)
Conditions: recombinant cruzain, Z-Phe-Arg-AMC fluorescence rate; at 10 µM (top of the series)
Procedure, shortened: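 Material: purified recombinant cruzain enzyme. Buffer or medium: 100 mM NaOAc pH 5.5, 5 mM DTT, 0.01% Triton X-100. Reagent: fluorogenic substrate Z-Phe-Arg-AMC at 10 µM final. Schedule: 5 min preincubation at room temperature, 3 min kinetic read. Signal: kinetic AMC fluorescence, excitation 355 nm, emission 460 nm. Control set: DMSO vehicle control.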

| remaining cruzain activity (% of DMSO control) | SMILES |
| --- | --- |
| 133% (inactive) | O=C(C1CCC1)N1CCCCN2[C@@H](CO)[C@H](c3ccc(Br)cc3)[C@@H]2C1 |
| 72.3% (inactive) | CN(C)C(=O)c1cccc(-c2ccc([C@H]3[C@H](CO)N4CCCCN(C(=O)C5CCCCC5)C[C@@H]34)cc2)c1 |
| 83.3% (inactive) | CN(C)C(=O)c1cccc(-c2ccc([C@H]3[C@H](CO)N4CCCCN(C(=O)CC5CC5)C[C@@H]34)cc2)c1 |
| 104% (inactive) | CN(C)C(=O)c1cccc(-c2ccc([C@H]3[C@H](CO)N4CCCCN(C(=O)C5CC5)C[C@@H]34)cc2)c1 |
| 106% (inactive) | CN(C)C(=O)c1cccc(-c2ccc([C@H]3[C@H](CO)N4CCCCN(C(=O)C5CCC5)C[C@@H]34)cc2)c1 |
